{
  "source": "ChEMBL document CHEMBL3286352",
  "about": "“Dimeric flavonoids from Arrabidaea brachypoda and assessment of their anti-Trypanosoma cruzi activity” (J Nat Prod, 2014)",
  "key": {"[1]": {"target": "Cruzipain (Trypanosoma cruzi) (UniProt P25779)", "sequence (P25779 123-467 limits assumed)": "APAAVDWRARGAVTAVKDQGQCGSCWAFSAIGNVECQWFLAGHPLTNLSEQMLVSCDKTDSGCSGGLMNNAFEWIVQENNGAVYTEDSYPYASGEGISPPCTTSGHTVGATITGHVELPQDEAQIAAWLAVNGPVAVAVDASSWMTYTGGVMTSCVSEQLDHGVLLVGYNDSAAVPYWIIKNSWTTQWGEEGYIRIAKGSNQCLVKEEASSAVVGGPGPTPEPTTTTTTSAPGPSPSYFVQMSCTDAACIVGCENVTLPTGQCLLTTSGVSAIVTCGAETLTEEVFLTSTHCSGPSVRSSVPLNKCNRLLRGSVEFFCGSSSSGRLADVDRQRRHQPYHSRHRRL", "test": "Inhibition of recombinant Trypanosoma cruzi cruzain at 25 uM preincubated for 10 mins followed by substrate addition measured after 10 mins relative to control", "method_in_brief": "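Recombinant cruzain activated in 0.1 M acetate buffer pH 5.5 with 5.5 mM DTT, adjusted to 0.1 μM. Enzyme in phosphate buffer with 0.01% Triton. Preincubated with compound 10 min at 35 °C, then fluorogenic substrate added for 10 min. Inhibition % = 100 − (A1/A × 100) against cruzain plus substrate RFU. Triplicate; E-64c as standard.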"}, "Trypanosoma cruzi [2]": {"test_system": "Trypanosoma cruzi", "test": "Antitrypanosomal activity against trypomastigote stage of Trypanosoma cruzi Y infected in BALB/c mouse peritoneal macrophages assessed as inhibition of host cell invasion at 10 uM after 2 hrs by hematoxylin/eosin staining-based optical microscopic analysis", "assay_type": "functional, organism-based", "method_in_brief": "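Macrophages at 1 × 10^5 per well on coverslips in RPMI + 10% FBS for 24 h. Infected with trypomastigotes at 100 per macrophage and treated at 10 μM, with amphotericin B 10 μM as reference. Incubated 2 h at 37 °C, washed, then 2 h more in medium. Fixed in absolute alcohol. Percentage of infected macrophages counted after H&E.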"}, "Trypanosoma cruzi [3]": {"test_system": "Trypanosoma cruzi", "test": "Antitrypanosomal activity against trypomastigote stage of Trypanosoma cruzi Y assessed as living parasites level after 24 hrs by Neubauer chamber analysis", "assay_type": "functional, organism-based", "method_in_brief": "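Y trypomastigotes from LLC-MK2 culture supernatants, 4 × 10^5 per well. Five concentrations, 0.24–20 μM, from DMSO stocks diluted in medium. Incubated 24 h at 37 °C, 5% CO2. Live parasites counted and compared with untreated culture. Run in triplicate, at least three independent experiments. IC50 as mean ± SD.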"}, "[4]": {"test": "Cytotoxicity against BALB/c mouse peritoneal macrophages after 72 hrs by AlamarBlue assay", "assay_type": "cell-based, Peritoneal macrophage cell", "conditions": "read-out: LC50", "method_in_brief": "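Peritoneal exudate macrophages from BALB/c mice, 1 × 10^5 cells/well in phenol-red-free RPMI-1640 with 10% FBS and 50 μg/mL gentamycin, pre-incubated 24 h at 37 °C, 5% CO2. Compounds from DMSO stocks diluted in medium, five concentrations 0.24–20 μM in triplicate, 72 h. AlamarBlue added over 10 h, read at 570/600 nm. LC50 from three independent experiments, mean ± SD.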"}, "Trypanosoma cruzi [5]": {"test_system": "Trypanosoma cruzi", "test": "Antitrypanosomal activity against amastigote stage of Trypanosoma cruzi Y in BALB/c mouse peritoneal macrophages assessed as reduction of number of intracellular parasites per 100 cells after 4 days by hematoxylin/eosin staining-based optical microscopic analysis", "assay_type": "functional, organism-based", "conditions": "96 h", "method_in_brief": "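Macrophages plated 2 × 10^5 per well on coverslips in RPMI + 10% FBS for 24 h, infected with trypomastigotes at 10 parasites per macrophage for 2 h, then washed. Compounds at five concentrations, 0.12–10 μM, in triplicate for 6 h. Medium replaced, 4 days further culture. Coverslips fixed in absolute alcohol. IC50 taken as concentration halving amastigotes per 100 macrophages; mean ± SD of three independent experiments.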"}, "Trypanosoma cruzi [6]": {"test_system": "Trypanosoma cruzi", "test": "Antitrypanosomal activity against blood stage trypomastigote form of Trypanosoma cruzi Y infected in BALB/c mouse assessed as reduction of blood parasitemia at 100 mg/kg, po qd administered for 5 days relative to control", "assay_type": "functional", "parameters": "scale not given: the % may be the effect or the level left", "method_in_brief": "(§1)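 Female BALB/c mice, 6–8 weeks, infected ip with 10^4 bloodstream Y trypomastigotes, six per group. From day 5, oral dosing once daily for five days, vehicle saline with 20% DMSO; untreated infected group got vehicle. Motile parasites counted in 5 μL tail-vein fresh blood. Survival checked daily to day 30. Means ± SEM.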"}, "Trypanosoma cruzi [7]": {"test_system": "Trypanosoma cruzi", "test": "Antitrypanosomal activity against blood stage trypomastigote form of Trypanosoma cruzi Y infected in BALB/c mouse assessed as reduction of mortality at 100 mg/kg, po qd administered for 5 days measured for 30 days", "assay_type": "functional, organism-based", "parameters": "dose 100 mg/kg", "method_in_brief": "as §1"}, "Mus musculus": {"test_system": "Mus musculus", "test": "Toxicity in BALB/c mouse infected with blood stage trypomastigote form of Trypanosoma cruzi Y at 100 mg/kg, po qd administered for 5 days measured during compound treatment", "assay_type": "organism-based", "parameters": "dose 100 mg/kg, route oral", "conditions": "in vivo, 120 h", "method_in_brief": "as §1"}},
  "note": "pIC50: −log10 of the molar value. Active and inactive are the calls of the source. No cut-off for these calls is given here.",
  "data": [
    {"smiles": "COc1cc(O)cc2c1[C@@H](/C=C/c1ccccc1)[C@@H]1[C@@H](c3ccccc3)Oc3cc(O)cc(OC)c3[C@@H]1O2", "values": [
      {"measurement": "inhibition", "setting": "[1]", "result": 0, "unit": "%"},
      {"measurement": "inhibition", "setting": "Trypanosoma cruzi [2]", "result": "Active"},
      {"measurement": "pIC50", "setting": "Trypanosoma cruzi [3]", "result": 5.18},
      {"measurement": "CC50 at 72 h", "setting": "[4]", "result": 17.3, "unit": "µM"},
      {"measurement": "pIC50", "setting": "Trypanosoma cruzi [5]", "result": 5.17}
    ]},
    {"smiles": "O=C(Cn1ccnc1[N+](=O)[O-])NCc1ccccc1", "note": "[BENZNIDAZOLE]", "values": [
      {"measurement": "inhibition", "setting": "Trypanosoma cruzi [2]", "result": "Active"},
      {"measurement": "pIC50", "setting": "Trypanosoma cruzi [3]", "result": 4.95},
      {"measurement": "CC50 at 72 h", "setting": "[4]", "result": "> 20", "unit": "µM"},
      {"measurement": "Activity", "setting": "Trypanosoma cruzi [6]", "result": 99, "unit": "%"}
    ]},
    {"smiles": "COc1cc(O)cc2c1[C@@H](/C=C/c1ccc(O)cc1)[C@@H]1[C@@H](c3ccccc3)Oc3cc(O)cc(OC)c3[C@@H]1O2", "values": [
      {"measurement": "inhibition", "setting": "[1]", "result": 0, "unit": "%"},
      {"measurement": "pIC50", "setting": "Trypanosoma cruzi [3]", "result": "< 4.70"},
      {"measurement": "CC50 at 72 h", "setting": "[4]", "result": "> 20", "unit": "µM"},
      {"measurement": "pIC50", "setting": "Trypanosoma cruzi [5]", "result": "< 4.70"}
    ]},
    {"smiles": "CN(C)c1ccc(C(=C2C=CC(=[N+](C)C)C=C2)c2ccc(N(C)C)cc2)cc1", "note": "[GENTIAN VIOLET]", "values": [
      {"measurement": "CC50 at 72 h", "setting": "[4]", "result": 0.48, "unit": "µM"}
    ]},
    {"smiles": "COc1ccc(/C=C/[C@@H]2c3c(OC)cc(O)cc3O[C@H]3c4c(OC)cc(O)cc4O[C@H](c4ccccc4)[C@@H]23)cc1", "values": [
      {"measurement": "inhibition", "setting": "[1]", "result": 0, "unit": "%"},
      {"measurement": "inhibition", "setting": "Trypanosoma cruzi [2]", "result": "Active"},
      {"measurement": "pIC50", "setting": "Trypanosoma cruzi [3]", "result": 5.28},
      {"measurement": "Activity", "setting": "Trypanosoma cruzi [7]", "result": "Active"},
      {"measurement": "CC50 at 72 h", "setting": "[4]", "result": 15.6, "unit": "µM"},
      {"measurement": "Activity", "setting": "Mus musculus", "result": "Non-toxic"},
      {"measurement": "pIC50", "setting": "Trypanosoma cruzi [5]", "result": 5.22},
      {"measurement": "Activity", "setting": "Trypanosoma cruzi [6]", "result": 92, "unit": "%"}
    ]},
    {"smiles": "CC(C)CCNC(=O)[C@H](CC(C)C)NC(=O)[C@H]1O[C@@H]1C(=O)O", "values": [
      {"measurement": "inhibition", "setting": "[1]", "result": 100, "unit": "%"}
    ]}
  ]
}
